# This is one part of a sample in which hits are shown more often than they occur.
# UPR CHOP act: activators of apoptotic arm of unfolded protein response (CHOP) | activation, % at 10 µM | CHO-CHOP luciferase reporter, UPR activation, luminescence; percent of tunicamycin response over DMSO baseline | 330,000 tested, 0.34% active | AID 449763;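 active means at 10 µM dose, activation of 40% or more, normalized to positive control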
#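 Test system: CHO CHOP reporter cells. Input: 500 CHO-CHOP cells per well. Medium: F12 with 10% FBS. Technique: luciferase luminescence. Measure: percent activation relative to tunicamycin control. Dosing: 10 µM compound, 0.5% DMSO. Timing: 16-18 h cell attachment, then 6 h compound exposure, 37 °C.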
# XBP1 UPR activ: activators of adaptive arm of unfolded protein response (XBP1); CHO-XBP1 luciferase reporter, IRE1-XBP1 UPR activation, luminescence; percent of tunicamycin response, DMSO as zero; activation, % at 20 µM; 330,000 tested, 0.33% active; AID 463104;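 active means versus positive control, 20 µM dose yields 30% or more activation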
#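 Assay system: IRE1-XBP1 luciferase reporter CHO line. Input: 1000 cells/well. Buffer or medium: F12 with 10% serum. Doses: 20 µM, 1% DMSO. Times: overnight seeding at 37 °C, 6 h compound treatment at 37 °C. Technique: Steady-Glo luciferase glow luminescence, 10 min after reagent addition.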
# GAA850 FXN act: increases GAA850 frataxin promoter reporter activity | 360,000 tested, 0.56% active | activation, % at 6 µM | AID 540364 | HEK293 lucGAA850 FXN promoter luciferase reporter, 24 h; percent of 10 µM SAHA response;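 active means activation above the average of all compounds screened plus 3 SD, cutoff fixed separately per campaign, cut at about 7.5% in these data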
# CHOP inhibitor: CHOP inhibition in unfolded protein response | CHO-K1 CHOP-promoter luciferase, tunicamycin-induced, 15-18 h | inhibition, % at 10 µM | 220,000 tested, 3.8% active | AID 2732;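 active means compounds that reduced the stress-induced luciferase reporter signal by more than about 70% of percent inhibition, limit read from the data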
# GAA30 counter: counter-screen for GAA850 frataxin promoter activators: GAA30 promoter activation. shares compounds with GAA850 FXN act. HEK293 lucGAA30 FXN promoter luciferase, 24 h; DMSO = 0%, 5 µM ipriflavone = 100%. activation, % at 6 µM. 1,900 tested, 66% active. AID 588350;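 active means mean activation above the mean of solvent-only control wells plus 3 SD, cut at about 22% in these data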;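 further: counterscreen of GAA850 promoter hits where activity marks nonselective or luminescence artifacts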
# GAA850 confirm: GAA850 FXN promoter activation confirmation; 1,900 tested, 86% active; shares compounds with GAA850 FXN act; activation, % at 6 µM; HEK293 lucGAA850 FXN promoter luciferase reporter, 24 h; 100% = activation by SAHA; AID 588351;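 active means mean activation above a set limit taken from the primary screen, cut at about 8% in these data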
# Numbers stand for hits; 0 = inactive; - = no result given.
SMILES,UPR CHOP act,XBP1 UPR activ,GAA850 FXN act,CHOP inhibitor,GAA30 counter,GAA850 confirm
CC(NC(=O)/C(C#N)=C/c1ccc([N+](=O)[O-])o1)c1ccccc1 (configuration not stated),0,0,10.3,-,0,8.5
C=CCn1c(SCC(=O)NC2CCCC2)nc2ccccc21,-,-,0,-,-,-
COc1ccccc1Nc1nc(NCc2ccco2)c2ccccc2n1,0,0,0,0,-,-
CCNC(=O)C1(C)CCCN(C(=O)c2cc(OC)ccc2Br)C1 (configuration not stated),-,-,0,-,-,-
CC(C)c1ccc(CC(=O)N2CCC2(C)C(=O)NS(=O)(=O)c2cccc(OC(F)F)c2)cc1 (configuration not stated),-,-,0,-,-,-
Cc1cccc(Nc2n[nH]c(C)c2[N+](=O)[O-])c1,0,0,8.7,0,92.2,36.9
O=C(NC12CC3CC(CC(C3)C1)C2)c1cc([N+](=O)[O-])ccc1N1CCOCC1,0,0,10.4,0,0,10.5
COc1cc(OC)nc(Nc2nc(C(N)Cc3ccc(C(F)(F)F)cc3)cs2)n1 (configuration not stated),-,-,0,-,-,-
Cc1sc(NC(=O)c2ccccc2)c(C#N)c1-c1ccccc1,0,0,10.8,0,111.4,38.0
O=C(NN=C1C2CC3CC(C2)CC1C3)c1cccs1,0,0,8.8,0,24.1,11.5
C[C@@H]1CN([C@@H](C)CO)C(=O)c2cc(Br)cnc2O[C@H]1CN(C)S(=O)(=O)c1cccs1,-,-,0,-,-,-
CC(=O)N1CCC(=NNC(=O)c2cccs2)CC1,0,0,8.7,0,0,0
O=C(CSc1nnnn1-c1ccc(F)cc1)c1ccc(O)c(O)c1,-,-,12,0,31,17
O=C(CN1CCN(C(=O)c2ccco2)CC1)Nc1cc(S(=O)(=O)N2CCCC2)ccc1Cl,-,-,0,-,-,-
O=C(Nc1ccc(F)cc1)Nc1ccccc1F,0,0,0,0,-,-
O=C(NCCc1ccccc1)c1cc(-c2ccco2)on1,0,0,13,0,153,54
COc1ccc2c(c1)C=C(CN1CCC(CO)(CCc3ccccc3)CC1)CO2,0,0,0,0,-,-
C/C=C/Cn1c(SCc2ccc(Cl)cc2)nc2c1c(=O)[nH]c(=O)n2C,0,0,10.6,76.4,0,16.7
C=CCNC(=O)c1c(Br)cnn1-c1ccc(C)cc1,0,0,8.2,0,104.7,33.0
O=C1CCCCC1Nc1ccc(Br)cc1 (configuration not stated),-,-,0,-,-,-
CN(C)c1ccc(N=Nc2ccccc2C(=O)OCC(=O)Nc2ccccc2C(F)(F)F)cc1,-,-,7.6,0,73,23
CCC(C)(C)n1nnnc1C(c1ccc(C)cc1)N(Cc1ccco1)Cc1cccs1 (configuration not stated),0,0,8.3,0,0,8.8
Cc1ccccc1CNC(=O)c1csc([C@@H]2C[C@H](O)[C@@H](CO)O2)n1,-,-,0,-,-,-
CSc1ccc(Cn2c(C)c(C(=O)NCc3ccc4c(c3)OCCO4)sc2=O)cc1,-,-,0,-,-,-
CNC(=O)N(O)C1N(NC(=O)Nc2ccccc2)C(=S)SC1(C)C (configuration not stated),0,0,0,-,-,-
SMILES,UPR CHOP act,XBP1 UPR activ,GAA850 FXN act,CHOP inhibitor,GAA30 counter,GAA850 confirm
COc1cc(-c2cnc3c(NC=O)cc(-c4ccc(N5CCN(C)CC5)cc4)cn23)cc(OC)c1OC,-,-,11,-,109,51
Cc1ccc(S(=O)(=O)N2C[C@H]3N(C(=O)OC(C)C)N(C(=O)OC(C)C)C[C@H](OC(=O)NCc4ccco4)[C@@]3(O)C2)cc1,-,-,0,-,-,-
Cc1ccc(NC(=O)COc2ccc(/C=N/NC(=O)CSCc3ccccc3)cc2)cc1,0,0,0,0,-,-
COc1ccc(C(O)c2nc(-c3ccc(OC)c(OC)c3)cs2)cc1 (configuration not stated),-,-,0,-,-,-
COCc1cc(C)nc(SCC(=O)Nc2cccc(C)c2C)c1C#N,0,0,0,0,-,-
Cc1ccc2nc(-c3ccc(NC(=O)CN4C(=O)c5ccccc5C4=O)cc3)sc2c1,0,0,0,0,-,-
Clc1ccc(Cn2cnc3ccccc32)cc1,0,0,0,0,-,-
O=C(CN1C(=O)COc2ccc(Cl)cc21)Nc1ccc2c(c1)OCCO2,0,0,0,0,-,-
C[C@H]1CN([C@@H](C)CO)C(=O)c2cc(Br)cnc2O[C@@H]1CN(C)S(=O)(=O)c1cn(C)cn1,-,-,0,-,-,-
Cn1c(=O)c(/C=C/c2ccccc2)nc2ccccc21,0,0,8.1,0,127,50

# Screening data from PubChem BioAssay.
